For series [1] the following is noted: ref Chakravarti & Sem Gupta 1950, cited from earlier work.
In series [2] the test system is L. (L.) infantum chagasi promastigotes. Put plainly: L. Format: cell-based, Leishmania (Leishmania) infantum chagasi. The following applies: evaluation of the IC50. The procedure, abridged: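 Promastigotes (MHOM/BR/1972/LD; M-199 with 10% FBS, 0.25% haemin) were seeded at 1 × 10⁶ cells/well. Two-fold serial dilutions were applied for 24 h at 24 °C. MTT was added for 4 h at 24 °C, formazan was dissolved in 10% SDS for 18 h, and OD was read at 570 nm. Viability was normalised to untreated promastigotes (100%). IC50 came from a sigmoid dose-response fit, three experiments in duplicate.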

Series [3] deals with L. (L.) infantum chagasi amastigotes. Put plainly: Treatment of L. Format: in vivo, BALB/c mice. Conditions: 50 mg Sb5+/kg/day i.p., four consecutive days. The procedure, abridged: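 Female BALB/c mice (20-24 g) were infected i.v. by the retro-bulbar route with 1-2 x 10⁷ hamster-spleen amastigotes/150 µL. From day 7, groups of 4 received 50 mg Sb⁵⁺/kg/day i.p. for four consecutive days; controls received PBS. Mice were euthanised two weeks post-infection and liver and spleen were weighed. Amastigotes per 400 nuclei on Giemsa imprints × organ weight (g) gave Leishman-Donovan units.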

Series [4] concerns intracellular L. (L.) infantum chagasi amastigotes. Put plainly: Activity against intracellular amastigotes in infected peritoneal macrophages. Format: cell-based, Leishmania (Leishmania) infantum chagasi. Conditions: ratio of IC50 promastigotes to amastigotes. The procedure, abridged: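 For amastigotes, BALB/c peritoneal macrophages were plated on coverslips at 4 × 10⁵/well for 24 h. They were infected with hamster-spleen amastigotes at 10:1 for 24 h and washed. Compound was added for 5 days at 37 °C, 5% CO₂. Giemsa counts in 400 macrophages (untreated = 100%) gave a sigmoid-fit IC50, two experiments in duplicate.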

For series [5] the following is noted: ref Rees et al. (1980), cited from earlier work.

Where two headings read alike, the source gives them in different places.

Turning to meglumine antimoniate [MA], the “time to complete elimination after administration” value in series [1] (healthy individuals, renal excretion) is on record as 24 h. The “antimony in the urine 36 h after drug administration” value in series [1] (ill patients (VL), 36 h) is listed as “traces of antimony were still observed in the urine”. For the same compound, the susceptibility of promastigotes entry in series [2] is reported as “not susceptible”. For the same compound, in series [3] (untreated control 41.69 (8.60)), the “parasite burden in the spleen, mean (SD)” value is reported as 32.17 (19.20) amastigotes per gram. The “parasite burden in the liver, mean (SD)” value in series [3] (untreated control 3,331 (1,745)) is 2,696 (1,472) amastigotes per gram. Further, the “fold more active against amastigotes than against promastigotes” value in series [4] is listed as 680 fold.
As to `O.O.O.O.O.O.O.O.O.O=C([O-])[C@@H]1[O][Sb](=[O])([O][Sb]2(=[O])[O][C@H]([C@H](O)CO)[C@H](O)[C@H](C(=O)[O-])[O]2)[O][C@H]([C@H](O)CO)[C@@H]1O.[Na+].[Na+].[Na+]` (some centres unmarked) [sodium stibogluconate], the “excreted in the urine” value in series [5] (administered intravenously, after 6 h) was 96%; in series [5] (intramuscular injection, after 6-8 h), 80-91%.

These data come from paper PMC3970594 (Memórias do Instituto Oswaldo Cruz, 2013).
